How the values were obtained:
Heart [1] = assay: Biodistribution in Kunming mouse heart at 1 uCi, iv after 2 mins by gamma counting; type: ADME, organism-based; details: in vivo
In short: (§1)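 125I-labeled tracer given intravenously to normal mice. Organs and blood were sampled at 2, 15, 30, 60, 120 and 240 min after injection. Uptake is expressed as % ID/g, averaged over 5 mice ± SD.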

Stomach [2] = assay: Biodistribution in Kunming mouse stomach assessed per organ at 1 uCi, iv after 30 mins by gamma counting; type: ADME, organism-based; details: in vivo, 0.5 h
In short: (§2)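 Radioiodinated tracers given intravenously to normal mice; organs taken at 2, 15, 30, 60, 120 and 240 min after injection. Uptake expressed as % ID/g, mean ± SD of 5 mice; stomach values carry a table footnote.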

Muscle tissue [3] = assay: Biodistribution in Kunming mouse muscle at 1 uCi, iv after 15 mins by gamma counting; type: ADME, organism-based; details: in vivo, 0.25 h; in short: as §1
Heart [4] = assay: Biodistribution in Kunming mouse heart at 1 uCi, iv after 30 mins by gamma counting; type: ADME, organism-based; details: in vivo, 0.5 h; in short: as §1
Liver [5] = assay: Biodistribution in Kunming mouse liver at 1 uCi, iv after 30 mins by gamma counting; type: ADME, organism-based; details: in vivo, 0.5 h; in short: as §1
Spleen [6] = assay: Biodistribution in Kunming mouse spleen at 1 uCi, iv after 60 mins by gamma counting; type: ADME, organism-based; details: in vivo, 1 h; in short: as §2
Muscle tissue [7] = assay: Biodistribution in Kunming mouse muscle at 1 uCi, iv after 30 mins by gamma counting; type: ADME, organism-based; details: in vivo, 0.5 h; in short: as §1
Stomach [8] = assay: Biodistribution in Kunming mouse stomach assessed per organ at 1 uCi, iv after 60 mins by gamma counting; type: ADME, organism-based; details: in vivo, 1 h; in short: as §2
Heart [9] = assay: Biodistribution in Kunming mouse heart at 1 uCi, iv after 60 mins by gamma counting; type: ADME, organism-based; details: in vivo, 1 h; in short: as §1
Spleen [10] = assay: Biodistribution in Kunming mouse spleen at 1 uCi, iv after 15 mins by gamma counting; type: ADME, organism-based; details: in vivo, 0.25 h; in short: as §1
[11] = Octanol-phosphate buffer partition coefficient, log D of the compound at pH 7.4; type: physicochemical
In short: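 Radioiodinated tracer partitioned between n-octanol and PBS at pH 7.4; log D reported as mean ± SD.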

Heart [12] = assay: Biodistribution in Kunming mouse heart at 1 uCi, iv after 240 mins by gamma counting; type: ADME, organism-based; details: in vivo, 4 h; in short: as §1
Lung [13] = assay: Biodistribution in Kunming mouse lung at 1 uCi, iv after 30 mins by gamma counting; type: ADME, organism-based; details: in vivo, 0.5 h; in short: as §1
Kidney [14] = assay: Biodistribution in Kunming mouse kidney at 1 uCi, iv after 2 mins by gamma counting; type: ADME, organism-based; details: in vivo; in short: as §1
Heart [15] = assay: Biodistribution in Kunming mouse heart at 1 uCi, iv after 15 mins by gamma counting; type: ADME, organism-based; details: in vivo, 0.25 h; in short: as §1
Lung [16] = assay: Biodistribution in Kunming mouse lung at 1 uCi, iv after 15 mins by gamma counting; type: ADME, organism-based; details: in vivo, 0.25 h; in short: as §1
Blood [17] = assay: Biodistribution in Kunming mouse blood at 1 uCi, iv after 15 mins by gamma counting; type: ADME, organism-based; details: in vivo, 0.25 h; in short: as §1
Brain [18] = assay: Biodistribution in Kunming mouse brain at 1 uCi, iv after 120 mins by gamma counting; type: ADME, organism-based; details: in vivo, 2 h; in short: as §1
Liver [19] = assay: Biodistribution in Kunming mouse liver at 1 uCi, iv after 15 mins by gamma counting; type: ADME, organism-based; details: in vivo, 0.25 h; in short: as §1
Spleen [20] = assay: Biodistribution in Kunming mouse spleen at 1 uCi, iv after 2 mins by gamma counting; type: ADME, organism-based; details: in vivo; in short: as §1
Lung [21] = assay: Biodistribution in Kunming mouse lung at 1 uCi, iv after 120 mins by gamma counting; type: ADME, organism-based; details: in vivo, 2 h; in short: as §1
Brain [22] = assay: Biodistribution in Kunming mouse brain at 1 uCi, iv after 60 mins by gamma counting; type: ADME, organism-based; details: in vivo, 1 h; in short: as §1
Kidney [23] = assay: Biodistribution in Kunming mouse kidney at 1 uCi, iv after 60 mins by gamma counting; type: ADME, organism-based; details: in vivo, 1 h; in short: as §1
Blood [24] = assay: Biodistribution in Kunming mouse blood at 1 uCi, iv after 30 mins by gamma counting; type: ADME, organism-based; details: in vivo, 0.5 h; in short: as §1
Spleen [25] = assay: Biodistribution in Kunming mouse spleen at 1 uCi, iv after 240 mins by gamma counting; type: ADME, organism-based; details: in vivo, 4 h; in short: as §1
Muscle tissue [26] = assay: Biodistribution in Kunming mouse muscle at 1 uCi, iv after 2 mins by gamma counting; type: ADME, organism-based; details: in vivo; in short: as §1
Lung [27] = assay: Biodistribution in Kunming mouse lung at 1 uCi, iv after 240 mins by gamma counting; type: ADME, organism-based; details: in vivo, 4 h; in short: as §1
Kidney [28] = assay: Biodistribution in Kunming mouse kidney at 1 uCi, iv after 15 mins by gamma counting; type: ADME, organism-based; details: in vivo, 0.25 h; in short: as §1
Liver [29] = assay: Biodistribution in Kunming mouse liver at 1 uCi, iv after 120 mins by gamma counting; type: ADME, organism-based; details: in vivo, 2 h; in short: as §1
Stomach [30] = assay: Biodistribution in Kunming mouse stomach assessed per organ at 1 uCi, iv after 2 mins by gamma counting; type: ADME, organism-based; details: in vivo; in short: as §2
Muscle tissue [31] = assay: Biodistribution in Kunming mouse muscle at 1 uCi, iv after 240 mins by gamma counting; type: ADME, organism-based; details: in vivo, 4 h; in short: as §1
Liver [32] = assay: Biodistribution in Kunming mouse liver at 1 uCi, iv after 240 mins by gamma counting; type: ADME, organism-based; details: in vivo, 4 h; in short: as §1
Lung [33] = assay: Biodistribution in Kunming mouse lung at 1 uCi, iv after 60 mins by gamma counting; type: ADME, organism-based; details: in vivo, 1 h; in short: as §1
Liver [34] = assay: Biodistribution in Kunming mouse liver at 1 uCi, iv after 2 mins by gamma counting; type: ADME, organism-based; details: in vivo; in short: as §1
Stomach [35] = assay: Biodistribution in Kunming mouse stomach assessed per organ at 1 uCi, iv after 15 mins by gamma counting; type: ADME, organism-based; details: in vivo, 0.25 h; in short: as §2
Kidney [36] = assay: Biodistribution in Kunming mouse kidney at 1 uCi, iv after 120 mins by gamma counting; type: ADME, organism-based; details: in vivo, 2 h; in short: as §1
Blood [37] = assay: Biodistribution in Kunming mouse blood at 1 uCi, iv after 120 mins by gamma counting; type: ADME, organism-based; details: in vivo, 2 h; in short: as §1
Blood [38] = assay: Biodistribution in Kunming mouse blood at 1 uCi, iv after 60 mins by gamma counting; type: ADME, organism-based; details: in vivo, 1 h; in short: as §1
Spleen [39] = assay: Biodistribution in Kunming mouse spleen at 1 uCi, iv after 120 mins by gamma counting; type: ADME, organism-based; details: in vivo, 2 h; in short: as §1
Liver [40] = assay: Biodistribution in Kunming mouse liver at 1 uCi, iv after 60 mins by gamma counting; type: ADME, organism-based; details: in vivo, 1 h; in short: as §1
Brain [41] = assay: Biodistribution in Kunming mouse brain at 1 uCi, iv after 15 mins by gamma counting; type: ADME, organism-based; details: in vivo, 0.25 h; in short: as §1
Brain [42] = assay: Biodistribution in Kunming mouse brain at 1 uCi, iv after 2 mins by gamma counting; type: ADME, organism-based; details: in vivo; in short: as §1
Muscle tissue [43] = assay: Biodistribution in Kunming mouse muscle at 1 uCi, iv after 120 mins by gamma counting; type: ADME, organism-based; details: in vivo, 2 h; in short: as §1
Blood [44] = assay: Biodistribution in Kunming mouse blood at 1 uCi, iv after 240 mins by gamma counting; type: ADME, organism-based; details: in vivo, 4 h; in short: as §1
Heart [45] = assay: Biodistribution in Kunming mouse heart at 1 uCi, iv after 120 mins by gamma counting; type: ADME, organism-based; details: in vivo, 2 h; in short: as §1
Lung [46] = assay: Biodistribution in Kunming mouse lung at 1 uCi, iv after 2 mins by gamma counting; type: ADME, organism-based; details: in vivo; in short: as §1
Brain [47] = assay: Biodistribution in Kunming mouse brain at 1 uCi, iv after 240 mins by gamma counting; type: ADME, organism-based; details: in vivo, 4 h; in short: as §1
Stomach [48] = assay: Biodistribution in Kunming mouse stomach assessed per organ at 1 uCi, iv after 240 mins by gamma counting; type: ADME, organism-based; details: in vivo, 4 h; in short: as §2
Brain [49] = assay: Biodistribution in Kunming mouse brain at 1 uCi, iv after 30 mins by gamma counting; type: ADME, organism-based; details: in vivo, 0.5 h; in short: as §1
Kidney [50] = assay: Biodistribution in Kunming mouse kidney at 1 uCi, iv after 240 mins by gamma counting; type: ADME, organism-based; details: in vivo, 4 h; in short: as §1
Stomach [51] = assay: Biodistribution in Kunming mouse stomach assessed per organ at 1 uCi, iv after 120 mins by gamma counting; type: ADME, organism-based; details: in vivo, 2 h; in short: as §2
Spleen [52] = assay: Biodistribution in Kunming mouse spleen at 1 uCi, iv after 30 mins by gamma counting; type: ADME, organism-based; details: in vivo, 0.5 h; in short: as §1
Kidney [53] = assay: Biodistribution in Kunming mouse kidney at 1 uCi, iv after 30 mins by gamma counting; type: ADME, organism-based; details: in vivo, 0.5 h; in short: as §1
Blood [54] = assay: Biodistribution in Kunming mouse blood at 1 uCi, iv after 2 mins by gamma counting; type: ADME, organism-based; details: in vivo; in short: as §1
Muscle tissue [55] = assay: Biodistribution in Kunming mouse muscle at 1 uCi, iv after 60 mins by gamma counting; type: ADME, organism-based; details: in vivo, 1 h; in short: as §1

## O=C(/C=C/c1ccccc1)n1ccc2cc([125I])ccc21
Heart [1]
  Drug uptake: 10.72 % ID/g
Stomach [2]
  Drug uptake: 1.72 %ID
Muscle tissue [3]
  Drug uptake: 2.47 % ID/g
Heart [4]
  Drug uptake: 2.07 % ID/g
Liver [5]
  Drug uptake: 6.48 % ID/g
Spleen [6]
  Drug uptake: 1.85 % ID/g
Muscle tissue [7]
  Drug uptake: 2.06 % ID/g
Stomach [8]
  Drug uptake: 2.08 %ID
Heart [9]
  Drug uptake: 1.53 % ID/g
Spleen [10]
  Drug uptake: 2.44 % ID/g
[11]
  logD: 2.53
Heart [12]
  Drug uptake: 0.61 % ID/g
Lung [13]
  Drug uptake: 4.88 % ID/g
Kidney [14]
  Drug uptake: 11.22 % ID/g
Heart [15]
  Drug uptake: 2.9 % ID/g
Lung [16]
  Drug uptake: 6.73 % ID/g
Blood [17]
  Drug uptake: 3.91 % ID/g
Brain [18]
  Drug uptake: 0.33 % ID/g
Liver [19]
  Drug uptake: 7.73 % ID/g
Spleen [20]
  Drug uptake: 4.08 % ID/g
Lung [21]
  Drug uptake: 2.1 % ID/g
Brain [22]
  Drug uptake: 0.77 % ID/g
Kidney [23]
  Drug uptake: 6.14 % ID/g
Blood [24]
  Drug uptake: 3.75 % ID/g
Spleen [25]
  Drug uptake: 0.59 % ID/g
Muscle tissue [26]
  Drug uptake: 3.97 % ID/g
Lung [27]
  Drug uptake: 1.27 % ID/g
Kidney [28]
  Drug uptake: 9.68 % ID/g
Liver [29]
  Drug uptake: 4.86 % ID/g
Stomach [30]
  Drug uptake: 1.09 %ID
Muscle tissue [31]
  Drug uptake: 0.19 % ID/g
Liver [32]
  Drug uptake: 2.23 % ID/g
Lung [33]
  Drug uptake: 2.66 % ID/g
Liver [34]
  Drug uptake: 15.89 % ID/g
Stomach [35]
  Drug uptake: 1.52 %ID
Kidney [36]
  Drug uptake: 3.54 % ID/g
Blood [37]
  Drug uptake: 1.61 % ID/g
Blood [38]
  Drug uptake: 2.88 % ID/g
Spleen [39]
  Drug uptake: 0.63 % ID/g
Liver [40]
  Drug uptake: 4.09 % ID/g
Brain [41]
  Drug uptake: 1.98 % ID/g
Brain [42]
  Drug uptake: 2 % ID/g
Muscle tissue [43]
  Drug uptake: 0.84 % ID/g
Blood [44]
  Drug uptake: 1.07 % ID/g
Heart [45]
  Drug uptake: 0.99 % ID/g
Lung [46]
  Drug uptake: 14.5 % ID/g
Brain [47]
  Drug uptake: 0.17 % ID/g
Stomach [48]
  Drug uptake: 1.3 %ID
Brain [49]
  Drug uptake: 1.57 % ID/g
Kidney [50]
  Drug uptake: 2.22 % ID/g
Stomach [51]
  Drug uptake: 2.29 %ID
Spleen [52]
  Drug uptake: 1.71 % ID/g
Kidney [53]
  Drug uptake: 10.16 % ID/g
Blood [54]
  Drug uptake: 14.13 % ID/g
Muscle tissue [55]
  Drug uptake: 1.06 % ID/g

From ChEMBL document CHEMBL1828568, “Novel imaging agents for β-amyloid plaque based on the N-benzoylindole core” (Bioorg Med Chem Lett, 2011)
